Results published in ChEMBL document CHEMBL1154055, “Synthesis and structure-activity relationships of N-(4-amino-2,6-diisopropylphenyl)-N'-(1,4-diarylpiperidine-4-yl)methylureas as anti-hyperlipidemic agents” (Bioorg Med Chem, 2009).
Converted amounts (≈) assume the structure as drawn. The source made the active and inactive calls. The rule behind the calls is not given here.

Key:
[1] = molecular target: T1, Sterol O-acyltransferase 1 (Rattus norvegicus, UniProt O70536); assay: Inhibition of ACAT in rat macrophages assessed as incorporation of extracellular [3H]-oleic acid-BSA complex into the intracellular cholesteryl ester after 24 hrs; type: cell-based
T1 sequence (O70536 whole entry): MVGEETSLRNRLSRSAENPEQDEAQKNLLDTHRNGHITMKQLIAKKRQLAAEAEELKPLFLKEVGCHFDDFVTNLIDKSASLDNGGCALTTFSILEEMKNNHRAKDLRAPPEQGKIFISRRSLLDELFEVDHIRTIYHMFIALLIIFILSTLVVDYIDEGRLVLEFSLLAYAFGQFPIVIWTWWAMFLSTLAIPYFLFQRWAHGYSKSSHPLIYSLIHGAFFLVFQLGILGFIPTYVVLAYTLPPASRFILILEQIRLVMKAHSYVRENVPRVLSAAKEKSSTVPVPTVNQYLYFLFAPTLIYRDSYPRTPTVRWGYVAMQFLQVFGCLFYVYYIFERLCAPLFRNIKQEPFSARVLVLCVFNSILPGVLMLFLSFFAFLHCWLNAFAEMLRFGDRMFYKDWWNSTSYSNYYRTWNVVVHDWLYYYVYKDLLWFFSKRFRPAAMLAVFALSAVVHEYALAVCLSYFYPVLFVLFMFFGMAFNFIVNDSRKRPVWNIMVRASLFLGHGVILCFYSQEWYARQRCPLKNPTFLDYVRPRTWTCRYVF
How it was run: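 Cells seeded at 2 × 10⁶ cells/mL/well, incubated 24 h at 37 °C (humidified, 5% CO₂) in medium containing liposomes, ³H-oleic acid–BSA complex and a range of compound concentrations. Protein measured by Lowry method.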

HepG2 [2] = assay: Up-regulation of LDL receptor expression in human HepG2 cells at 100 nM by immunoblot analysis; type: functional, cell-based
How it was run: (§1)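 HepG2 cells exposed to compound, lysed in 125 mM Tris–HCl pH 8.0, 2 mM CaCl₂, 1% Triton X-100 with protease inhibitor cocktail, then centrifuged. LDL receptor detected by immunoblot with mouse monoclonal anti-LDL-R antibody (clone IgG-C7).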

[3] = Solubility at pH 7.4; type: physicochemical; conditions: buffer
HepG2 [4] = assay: Up-regulation of LDL receptor expression in human HepG2 cells at 10 uM by immunoblot analysis; type: functional, cell-based; how it was run: as §1

| Compound | IC50 [1] [nM] | Activity (HepG2 [2]) | solubility [3] [µg/mL] | Activity (HepG2 [4]) |
| --- | --- | --- | --- | --- |
| COc1cccc(C2(CNC(=O)Nc3c(C(C)C)cc(N)cc3C(C)C)CCN(c3ccccc3OC(C)C)CC2)c1 | 37 | Active | – | – |
| COc1cccc(C2(CNC(=O)Nc3c(C(C)C)cc(N)cc3C(C)C)CCN(c3ccccc3OCCCN)CC2)c1.Cl | 195 | Active | 32 | – |
| COc1cccc(C2(CNC(=O)Nc3c(C(C)C)cc(N)cc3C(C)C)CCN(c3ccccc3O)CC2)c1 | – | inactive | – | – |
| COc1ccccc1N1CCC(CNC(=O)Nc2c(C(C)C)cc(N)cc2C(C)C)(c2cccc(OCCCO)c2)CC1 | 62 | Active | – | – |
| CC(C)c1cc(C(C)C)c(CC(=O)NS(=O)(=O)Oc2c(C(C)C)cccc2C(C)C)c(C(C)C)c1 [AVASIMIBE] | 479 | inactive | – | – |
| COc1cccc(C2(CNC(=O)Nc3c(C(C)C)cc(N)cc3C(C)C)CCN(c3ccccc3OCCCN(C)C)CC2)c1.Cl | 239 | – | > 250 | – |
| COc1ccccc1N1CCC(CNC(=O)Nc2c(C(C)C)cc(N)cc2C(C)C)(c2ccccc2)CC1 | 82 | inactive | – | – |
| COc1cccc(C2(CNC(=O)Nc3c(C(C)C)cc(N)cc3C(C)C)CCN(c3ccccc3OCCO)CC2)c1 | 96 | Active | – | – |
| COc1cccc(C2(CNC(=O)Nc3c(C(C)C)cc(N)cc3C(C)C)CCN(c3ccccc3OC)CC2)c1 | 37 | Active | – | – |
| COc1cccc(C2(CNC(=O)Nc3c(C(C)C)cc(N)cc3C(C)C)CCN(c3ccncc3)CC2)c1 | > 1000 | – | – | – |
| CCCCOc1ccccc1N1CCC(CNC(=O)Nc2c(C(C)C)cc(N)cc2C(C)C)(c2cccc(OC)c2)CC1 | 32 | Active | 0.3 (≈ 0.511 µM) | – |
| COc1cccc(N2CCC(CNC(=O)Nc3c(C(C)C)cc(N)cc3C(C)C)(c3cccc(OC)c3)CC2)c1 | 48 | inactive | – | – |
| COc1cccc(C2(CNC(=O)Nc3c(C(C)C)cc(N)cc3C(C)C)CCN(c3ncccc3OC)CC2)c1 | 6 | – | – | – |
| COc1cccc(C2(CNC(=O)Nc3c(C(C)C)cc(N)cc3C(C)C)CCN(c3ncccc3OCCCO)CC2)c1 | 4 | – | – | – |
| COc1ccccc1N1CCC(CNC(=O)Nc2c(C(C)C)cc(N)cc2C(C)C)(c2cccc(O)c2)CC1 | 797 | inactive | – | – |
| COc1cccc(C2(CNC(=O)Nc3c(C(C)C)cc(N)cc3C(C)C)CCN(c3ccccn3)CC2)c1 | 32 | – | – | – |
| COc1ccc(N2CCC(CNC(=O)Nc3c(C(C)C)cc(N)cc3C(C)C)(c3cccc(OC)c3)CC2)cc1 | 142 | inactive | – | – |
| COc1cccc(C2(CNC(=O)Nc3c(C(C)C)cc(N)cc3C(C)C)CCN(c3ccccc3OCC(F)(F)F)CC2)c1 | 48 | Active | – | – |
| COc1cccc(C2(CNC(=O)Nc3c(C(C)C)cccc3C(C)C)CCN(c3ccccc3)CC2)c1 | – | – | – | inactive |
| COc1cccc(C2(CNC(=O)Nc3c(C(C)C)cc(N)cc3C(C)C)CCN(c3ccccc3OC(F)(F)F)CC2)c1 | 68 | Active | – | – |
| CCCCn1c(=O)c(NC(=O)Nc2c(C(C)C)cc(N)cc2C(C)C)c(-c2cccc(OCCCO)c2)c2cccnc21 | 31 | Active | 10 (≈ 17.1 µM) | – |
| COc1cccc(C2(CNC(=O)Nc3c(C(C)C)cc(N)cc3C(C)C)CCN(c3ccccc3)CC2)c1 | 40 | – | – | inactive |
| COc1cccc(C2(CNC(=O)Nc3c(C(C)C)cc(N)cc3C(C)C)CCN(c3cccnc3)CC2)c1 | 466 | – | – | – |
| COc1cccc(C2(CNC(=O)Nc3c(C(C)C)cc(N)cc3C(C)C)CCN(c3ccccc3OCCCO)CC2)c1.Cl.Cl | 18 | Active | 22 | – |
